Consider 20 compounds from ChEMBL document CHEMBL1156933, “Studies of benzothiophene template as potent factor IXa (FIXa) inhibitors in thrombosis” (J Med Chem, 2010).

The target of one assay is Coagulation factor IX (Homo sapiens, UniProt P00740). The experiment in a line: Inhibition of human recombinant factor 9a by amidolytic assay.
In the next assay the target is Coagulation factor X (Homo sapiens, UniProt P00742). As to the kind of experiment: Inhibition of factor 10 by amidolytic assay. The procedure, abridged:
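Done by a previously published literature method. IC50 values are the mean of at least three experiments, with variation among results under 10%.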

Chain of Coagulation factor IX (P00740 47-191 limits assumed): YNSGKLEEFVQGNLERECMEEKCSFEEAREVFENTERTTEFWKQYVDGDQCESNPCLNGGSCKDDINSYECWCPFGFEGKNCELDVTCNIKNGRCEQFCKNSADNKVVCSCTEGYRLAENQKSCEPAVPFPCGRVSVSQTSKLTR
Chain of Coagulation factor IX (P00740 227-461 limits assumed): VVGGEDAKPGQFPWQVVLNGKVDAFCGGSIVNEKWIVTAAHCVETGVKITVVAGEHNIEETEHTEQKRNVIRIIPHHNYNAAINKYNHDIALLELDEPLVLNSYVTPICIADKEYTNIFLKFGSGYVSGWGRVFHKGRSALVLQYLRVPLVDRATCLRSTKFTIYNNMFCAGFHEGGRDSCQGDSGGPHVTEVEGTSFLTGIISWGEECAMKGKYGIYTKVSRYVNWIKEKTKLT
Chain of Coagulation factor X (P00742 41-179 limits assumed): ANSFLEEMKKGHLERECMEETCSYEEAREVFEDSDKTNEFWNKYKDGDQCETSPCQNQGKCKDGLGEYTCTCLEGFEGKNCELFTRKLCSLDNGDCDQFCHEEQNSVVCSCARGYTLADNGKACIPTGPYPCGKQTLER
Chain of Coagulation factor X (P00742 235-488 limits assumed): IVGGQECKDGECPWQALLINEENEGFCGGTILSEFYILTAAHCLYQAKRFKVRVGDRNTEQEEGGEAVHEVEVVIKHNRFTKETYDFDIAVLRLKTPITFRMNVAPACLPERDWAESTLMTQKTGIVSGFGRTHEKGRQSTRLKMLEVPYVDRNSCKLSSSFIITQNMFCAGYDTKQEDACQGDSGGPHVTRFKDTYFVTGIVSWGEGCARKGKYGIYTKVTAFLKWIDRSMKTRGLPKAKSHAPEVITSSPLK

As a reminder, the Ki is a measure of affinity in units of concentration, obtained from inhibition or displacement. For the compound `N=C(N)c1cc2cc(-c3ccccc3)ccc2s1`, on Coagulation factor IX, the inhibitory constant (Ki) was 8 µM.

`N=C(N)c1cc2c(-c3ccccc3)cccc2s1`: the Ki on Coagulation factor IX amounted to 1.6 µM.

As to `COC(=O)CC(Oc1ccc2cc(C(=N)N)sc2c1)c1ccc(Cl)cc1` (stereo unspecified), the Ki on Coagulation factor IX was 0.028 µM; on Coagulation factor X, 0.033 µM.

Take `N=C(N)c1cc2ccc(OCc3ccc(F)c(F)c3)cc2s1`: the inhibition constant Ki at Coagulation factor IX stood at 0.45 µM; on Coagulation factor X it was 5.7 µM.

`N=C(N)c1cc2ccc(OCc3ccc(Cl)cc3)cc2s1`: the Ki is 0.45 µM at Coagulation factor IX and 2.9 µM at Coagulation factor X.

As for `N=C(N)c1cc2ccc(OCc3cccnc3)cc2s1`, the inhibition constant (Ki) was determined as 1.05 µM on Coagulation factor IX and 3.35 µM at Coagulation factor X.

On to `N=C(N)c1cc2ccc(OCc3cccs3)cc2s1`, for which the Ki is 0.35 µM at Coagulation factor IX and 1.15 µM at Coagulation factor X.

Take `CC(Oc1ccc2cc(C(=N)N)sc2c1)c1ccc(F)cc1` (stereo unspecified): at Coagulation factor IX, the Ki was 11.3 µM.

On to `N=C(N)c1cc2ccc(OCc3ccccc3Cl)cc2s1`, for which, at Coagulation factor IX, the inhibition constant (Ki) was 7.2 µM.

For the compound `N=C(N)c1cc2c(OCc3ccccc3)cccc2s1`, the inhibitory constant (Ki) on Coagulation factor IX is 1.5 µM; on Coagulation factor X, 6 µM.

For `CCOC(=O)COc1ccc2cc(C(=N)N)sc2c1`, the Ki on Coagulation factor IX was 3.8 µM; at Coagulation factor X, 0.6 µM.

In the case of `COc1ccc(-c2ccc3sc(C(=N)N)cc3c2)cc1OC`, the figures for the inhibitory constant (Ki) at Coagulation factor IX and on Coagulation factor X were 5.9 µM and 11.9 µM, respectively.

For `COc1ccc(-c2ccc3cc(C(=N)N)sc3c2)cc1OC`, the Ki on Coagulation factor IX amounted to 24.2 µM.

For `COc1ccccc1COc1ccc2cc(C(=N)N)sc2c1`, on Coagulation factor IX, the Ki was found to be 26.9 µM.

With `COC(=O)c1ccc(COc2ccc3cc(C(=N)N)sc3c2)cc1`, the Ki at Coagulation factor IX amounted to 11.3 µM.

Turning to `N=C(N)c1cc2c(I)cccc2s1`, the Ki at Coagulation factor IX stood at 0.95 µM; at Coagulation factor X it was 22 µM.

For the compound `CCOC(=O)COc1cccc2sc(C(=N)N)cc12`, the inhibitory constant (Ki) at Coagulation factor IX stood at 11.9 µM.

Turning to `N=C(N)c1cc2ccc(OCCc3ccccc3)cc2s1`, at Coagulation factor IX, the Ki stood at 21.6 µM.

On to `Cc1ccc(COc2ccc3cc(C(=N)N)sc3c2)cc1`, for which the values for the Ki on Coagulation factor IX and on Coagulation factor X were 0.9 µM and 7.9 µM, respectively.

As to `N=C(N)c1cc2c(OCc3nc4ccccc4s3)cccc2s1`, the Ki at Coagulation factor IX stood at 0.8 µM; on Coagulation factor X it was 2.6 µM.
